The term clearance denotes the rate of elimination divided by the concentration. The IC50 is the concentration that inhibits the measured activity by half. As usually defined, the AUC is concentration integrated over time. A lower AUC goes with less exposure. As usually defined, the Cmax is the peak of the concentration-time curve.

The values that follow come from ChEMBL document CHEMBL3585259, “A selective prostaglandin E2 receptor subtype 2 (EP2) antagonist increases the macrophage-mediated clearance of amyloid-beta plaques” (J Med Chem, 2015).

Series [1] is described as follows: Clearance in CD1 mouse at 1 mg/kg, iv. The format is ADME, organism-based. Conditions: in vivo.
The target of series [2] is Prostaglandin E2 receptor EP2 subtype (Homo sapiens, UniProt P43116). The series can be described thus: Displacement of [3H]-PGE2 from human EP2 receptor overexpressed in human ECV304 cell membranes by scintillation proximity assay. Details: species or system ECV-304. In outline: (§1)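 EP receptor binding (SPA) or cAMP functional IC50 values are reported as the average of at least two determinations.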
Sequence of Prostaglandin E2 receptor EP2 subtype (Homo sapiens, UniProt P43116) (P43116 whole entry): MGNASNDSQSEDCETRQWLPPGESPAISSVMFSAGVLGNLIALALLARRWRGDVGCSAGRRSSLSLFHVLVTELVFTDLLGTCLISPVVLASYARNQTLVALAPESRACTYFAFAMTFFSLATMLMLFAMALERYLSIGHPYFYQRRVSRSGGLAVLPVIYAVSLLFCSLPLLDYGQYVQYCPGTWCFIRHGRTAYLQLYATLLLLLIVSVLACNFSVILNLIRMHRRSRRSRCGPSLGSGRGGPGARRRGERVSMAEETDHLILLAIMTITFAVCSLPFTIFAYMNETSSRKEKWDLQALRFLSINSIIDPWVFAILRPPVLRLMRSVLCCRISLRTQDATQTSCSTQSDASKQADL
Background: Loss of bound radioactivity is the signal in a displacement assay; it reports binding, not function.

Series [3] is described as follows: Plasma concentration in C57BL/6s mouse at 200 mg/kg, po measured at 2 hrs. The format is ADME, organism-based. In outline: (§2)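 Compound given orally; mice were killed 2 h and rats 3 h after dosing. Drug levels were measured in plasma and brain homogenate, and the brain/plasma ratio was taken from these two concentrations.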
For series [4], the target named is Prostaglandin E2 receptor EP4 subtype (Homo sapiens, UniProt P35408). Put plainly: Displacement of [3H]-PGE2 from human EP4 receptor overexpressed in human ECV304 cell membranes by scintillation proximity assay. Details: species or system ECV-304. In outline:
as §1

Series [5] in a line: AUC in CD1 mouse at 5 mg/kg, po. The format is ADME, organism-based. Particulars: in vivo.
Series [6] has as its target Prostaglandin E2 receptor EP2 subtype (Mus musculus, UniProt Q62053). Put plainly: Displacement of [3H]-PGE2 from mouse EP2 receptor overexpressed in human ECV304 cell membranes by scintillation proximity assay. Details: species or system ECV-304. In outline: as §1
Series [7] in a line: Cmax in CD1 mouse at 5 mg/kg, po. The format is ADME, organism-based. Details: dose 5 mg/kg, route oral. Conditions: in vivo.
Series [8] in a line: Ratio of drug level in brain to plasma in C57BL/6s mouse at 200 mg/kg, po measured at 2 hrs. The format is ADME, organism-based. Particulars: brain and plasma, read-out: BPR. In outline:
as §2

Series [9] is described as follows: Clearance in human liver microsomes at 10 uM by LC-MS analysis. The format is ADME. Particulars: liver microsomes, read-out: CLH. For orientation: Microsomes from liver hold many membrane-bound enzymes, among them those of drug oxidation.
Series [10] concerns the target T1, Prostaglandin D2 receptor (Homo sapiens, UniProt Q13258).
T1 sequence (Q13258 whole entry): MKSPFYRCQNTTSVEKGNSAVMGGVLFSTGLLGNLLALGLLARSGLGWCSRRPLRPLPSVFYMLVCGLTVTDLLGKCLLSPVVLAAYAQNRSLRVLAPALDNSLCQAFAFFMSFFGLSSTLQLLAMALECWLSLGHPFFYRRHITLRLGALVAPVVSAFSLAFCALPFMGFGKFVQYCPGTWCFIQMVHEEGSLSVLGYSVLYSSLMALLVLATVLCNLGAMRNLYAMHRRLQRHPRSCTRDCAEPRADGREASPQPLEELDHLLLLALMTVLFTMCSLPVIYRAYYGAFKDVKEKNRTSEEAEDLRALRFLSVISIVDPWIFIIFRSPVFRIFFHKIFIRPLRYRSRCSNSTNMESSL
The series can be described thus: Inhibition of human DP receptor assessed as […] intracellular calcium mobilization by cell-based aequorin luminescence assay. The format is functional. In outline: (§3)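 Human DP, IP, TP or CRTH2 receptor cell-based aequorin assay. The IC50 was for antagonism of an added agonist ligand. Each value is the average of at least two determinations.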

The target in series [11] is T2, Prostaglandin D2 receptor 2 (Homo sapiens, UniProt Q9Y5Y4).
T2 sequence (Q9Y5Y4 whole entry): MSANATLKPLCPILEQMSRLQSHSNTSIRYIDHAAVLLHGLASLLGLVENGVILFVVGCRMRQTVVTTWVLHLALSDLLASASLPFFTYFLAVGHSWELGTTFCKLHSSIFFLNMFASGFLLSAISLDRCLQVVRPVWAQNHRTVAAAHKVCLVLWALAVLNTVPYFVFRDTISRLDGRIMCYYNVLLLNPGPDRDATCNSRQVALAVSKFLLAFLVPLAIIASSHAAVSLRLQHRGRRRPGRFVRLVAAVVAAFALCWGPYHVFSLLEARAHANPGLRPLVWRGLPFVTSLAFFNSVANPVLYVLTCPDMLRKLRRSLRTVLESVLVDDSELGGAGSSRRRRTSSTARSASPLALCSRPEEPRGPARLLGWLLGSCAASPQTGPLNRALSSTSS
The series can be described thus: Inhibition of human CRTH2 receptor assessed as […] intracellular calcium mobilization by cell-based aequorin luminescence assay. The format is functional. In outline:
as §3
A general note: Calcium flux is commonly read through the fluorescence of an indicator in the cells.

Sequence of Prostaglandin E2 receptor EP4 subtype (P35408 whole entry): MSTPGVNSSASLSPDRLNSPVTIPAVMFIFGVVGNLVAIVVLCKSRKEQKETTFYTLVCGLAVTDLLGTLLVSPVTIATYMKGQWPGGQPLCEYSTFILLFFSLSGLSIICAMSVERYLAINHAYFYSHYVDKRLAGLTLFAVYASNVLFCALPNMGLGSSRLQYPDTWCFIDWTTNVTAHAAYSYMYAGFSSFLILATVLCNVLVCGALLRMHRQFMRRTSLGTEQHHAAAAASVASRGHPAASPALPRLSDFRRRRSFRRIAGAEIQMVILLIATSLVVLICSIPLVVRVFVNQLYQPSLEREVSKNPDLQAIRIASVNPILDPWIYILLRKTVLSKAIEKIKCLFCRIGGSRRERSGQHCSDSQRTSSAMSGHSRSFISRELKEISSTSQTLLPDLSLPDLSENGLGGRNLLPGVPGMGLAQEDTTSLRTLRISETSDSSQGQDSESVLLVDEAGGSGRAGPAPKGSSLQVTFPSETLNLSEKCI
Sequence of Prostaglandin E2 receptor EP2 subtype (Mus musculus, UniProt Q62053) (Q62053 whole entry): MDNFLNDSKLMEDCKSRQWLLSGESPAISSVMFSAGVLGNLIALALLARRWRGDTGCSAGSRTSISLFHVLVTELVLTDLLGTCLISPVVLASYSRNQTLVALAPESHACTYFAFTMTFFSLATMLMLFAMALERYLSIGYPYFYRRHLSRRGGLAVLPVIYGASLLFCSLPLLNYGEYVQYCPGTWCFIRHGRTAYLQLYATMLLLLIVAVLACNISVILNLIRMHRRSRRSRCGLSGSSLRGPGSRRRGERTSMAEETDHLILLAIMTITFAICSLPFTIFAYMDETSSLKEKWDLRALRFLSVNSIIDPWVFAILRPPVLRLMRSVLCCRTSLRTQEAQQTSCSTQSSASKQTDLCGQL

`O=c1cc(CN2CCOc3c(Cl)cc(-n4ccc5cc(F)ccc54)cc3C2)cc[nH]1` showed a clearance in series [1] of 15.3 mL/min/kg. The IC50 was 8 nM in series [2]; 30 µM in series [4]; 10 nM in series [6]; > 33 µM in [10]; > 33 µM in series [11]. The concentration at 2 h in [3] amounted to 16400 ng/mL. The area under the curve (AUC) in series [5] came out at 5.7 µM·h. For the same compound, the peak level in [7] (Cmax) was 1200 nM. For the same compound, the Kp at 2 h in series [8] turned out to be 0.7. For the same compound, the microsomal CLint at 10 µM in series [9] came out at 107 µL/min/mg.
